# Measurements from PMC8091929 (Journal of medicinal chemistry, 2020).
# Legend:
# [1] = tested on: RNAP holoenzyme; conditions: cited from earlier work
# [2] = tested on: human erythrocytes; assay: In vitro hemolysis assay; assay type: cell-based; conditions: 0.1, 1, and 10 μg/mL, 37 °C, 45 min, PBS pH 7.4
# How it was run: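 Human whole-blood erythrocytes were pelleted at 500g, 4 °C, 5 min, washed in 150 mM NaCl, resuspended in PBS pH 7.4 and diluted 40×. They were mixed 4:1 with drug solution in PBS containing 0.5% DMSO, giving final 0.1, 1 or 10 μg/mL, and held 45 min at 37 °C (n = 6). Controls were 1% v/v Triton X-100 and PBS. After spinning at 500g for 10 min, supernatant A540 was read and % lysis was normalized to the controls.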
# [3] = biological target: E. coli core RNAP with σ^70 (Escherichia coli, UniProt P0A8T7); assay: In vitro transcription initiation assay; assay type: biochemical; conditions: σ^70, λ PR promoter template, 26-mer RNA
# [4] = tested on: S. pneumoniae ATCC 49619; assay: MIC by broth microdilution; assay type: cell-based, Streptococcus pneumoniae; conditions: S. pneumoniae ATCC 49619, broth microdilution, 20 h at 37 °C
# [5] = tested on: S. agalactiae (GBS); assay: Time-kill kinetics, S. agalactiae; assay type: cell-based, Streptococcus agalactiae; conditions: over 6 h, even at 16 MIC
# How it was run: (§1)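 S. aureus was grown in MHB; S. agalactiae and S. pneumoniae in BHI with 5% CO₂. Incubation was 37 °C, 200 rpm. Samples taken at 0, 2, 4 and 6 h were serially diluted 10-fold and plated. CFU/mL was counted after overnight incubation at 37 °C, 5% CO₂. Triplicates.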
# [6] = tested on: S. aureus ATCC 29213 cells; assay: Cell content quantification of major macromolecules; assay type: cell-based, Staphylococcus aureus; conditions: S. aureus ATCC 29213, 1/4 and 1/8 MIC, versus no-drug control
# How it was run: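 A master culture of S. aureus ATCC 29213 was inoculated at OD₆₀₀ 0.1 and grown at 37 °C, 200 rpm to OD₆₀₀ 0.2. It was then split into aliquots with test compound or rifampicin at 1/4 and 1/8 MIC, plus an untreated aliquot. Cells were harvested at OD₆₀₀ 0.6 with volumes normalized, then pelleted. DNA, RNA and protein were kit-extracted. DNA and RNA were measured by Qubit BR fluorometric assays and protein by BCA. Triplicates.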
# [7] = tested on: S. pneumoniae ATP production; assay: ATP production of S. pneumoniae cells; assay type: cell-based, Streptococcus pneumoniae; conditions: at 1/4 MIC
# [8] = tested on: B. subtilis BS1048 (RNAP β′-GFP); assay: Confocal microscopy of RNAP-GFP localization; assay type: cell-based, Bacillus subtilis; conditions: B. subtilis BS1048, at 1/2 MIC, 15 min
# How it was run: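 2.5 μL culture placed on fresh 1.2% agarose pad under coverslip; imaged by confocal microscopy (63×/1.3 oil objective, mercury metal halide lamp).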
# [9] = tested on: S. aureus; assay: Time-kill kinetics, S. aureus; assay type: cell-based, Staphylococcus aureus; conditions: over 6 h, even at 16 MIC
# How it was run: as §1
# [10] = tested on: pneumolysin; assay: Pneumolysin secretion, Western blot of culture supernatant; assay type: cell-based, Streptococcus pneumoniae; conditions: overnight culture of S. pneumoniae at 1/2 and 1/4 MIC, versus drug-free control
# How it was run: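 S. pneumoniae cultured overnight in BHI without agitation, with or without serially diluted test compound; rifampicin and ceftriaxone controls at 2–0.002 μg/mL; 16–20 h. […] Western blot on PVDF, 5% milk/TBST block, rabbit polyclonal anti-pneumolysin 1:1000, overnight at 4 °C.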
# [11] = Solubility under the conditions of the CH–σ assay; assay type: physicochemical; conditions: conditions of the CH–σ protein complementation assay
# [12] = tested on: S. pneumoniae; assay: Time-kill kinetics, S. pneumoniae; assay type: cell-based, Streptococcus pneumoniae
# How it was run: as §1
# [13] = tested on: Gram-positive pathogens; assay: MIC against other Gram-positive pathogens; assay type: cell-based
# How it was run: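 Broth microdilution followed CLSI, in cation-adjusted Mueller–Hinton broth or BHI where indicated. Twofold dilutions ran from 256 to 0.5 μg/mL, with inoculum ~5 × 10⁵ CFU/mL and 20 h incubation at 37 °C. Panel strains were ATCC Gram-positive strains (Enterococcus, S. aureus, streptococci, staphylococci). MIC was the lowest concentration with no visible growth. At least duplicates.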
# Chain of E. coli core RNAP with σ^70 (P0A7Z4 whole entry): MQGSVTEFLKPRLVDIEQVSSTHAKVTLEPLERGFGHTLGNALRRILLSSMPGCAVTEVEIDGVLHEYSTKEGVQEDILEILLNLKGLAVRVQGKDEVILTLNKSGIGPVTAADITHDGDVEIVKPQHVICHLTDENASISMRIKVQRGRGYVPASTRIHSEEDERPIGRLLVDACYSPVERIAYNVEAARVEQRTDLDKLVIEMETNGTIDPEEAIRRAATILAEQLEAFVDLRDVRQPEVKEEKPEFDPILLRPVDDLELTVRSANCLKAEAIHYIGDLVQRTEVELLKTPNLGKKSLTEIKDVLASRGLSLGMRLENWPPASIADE
# Chain of E. coli core RNAP with σ^70 (P0A8T7 whole entry): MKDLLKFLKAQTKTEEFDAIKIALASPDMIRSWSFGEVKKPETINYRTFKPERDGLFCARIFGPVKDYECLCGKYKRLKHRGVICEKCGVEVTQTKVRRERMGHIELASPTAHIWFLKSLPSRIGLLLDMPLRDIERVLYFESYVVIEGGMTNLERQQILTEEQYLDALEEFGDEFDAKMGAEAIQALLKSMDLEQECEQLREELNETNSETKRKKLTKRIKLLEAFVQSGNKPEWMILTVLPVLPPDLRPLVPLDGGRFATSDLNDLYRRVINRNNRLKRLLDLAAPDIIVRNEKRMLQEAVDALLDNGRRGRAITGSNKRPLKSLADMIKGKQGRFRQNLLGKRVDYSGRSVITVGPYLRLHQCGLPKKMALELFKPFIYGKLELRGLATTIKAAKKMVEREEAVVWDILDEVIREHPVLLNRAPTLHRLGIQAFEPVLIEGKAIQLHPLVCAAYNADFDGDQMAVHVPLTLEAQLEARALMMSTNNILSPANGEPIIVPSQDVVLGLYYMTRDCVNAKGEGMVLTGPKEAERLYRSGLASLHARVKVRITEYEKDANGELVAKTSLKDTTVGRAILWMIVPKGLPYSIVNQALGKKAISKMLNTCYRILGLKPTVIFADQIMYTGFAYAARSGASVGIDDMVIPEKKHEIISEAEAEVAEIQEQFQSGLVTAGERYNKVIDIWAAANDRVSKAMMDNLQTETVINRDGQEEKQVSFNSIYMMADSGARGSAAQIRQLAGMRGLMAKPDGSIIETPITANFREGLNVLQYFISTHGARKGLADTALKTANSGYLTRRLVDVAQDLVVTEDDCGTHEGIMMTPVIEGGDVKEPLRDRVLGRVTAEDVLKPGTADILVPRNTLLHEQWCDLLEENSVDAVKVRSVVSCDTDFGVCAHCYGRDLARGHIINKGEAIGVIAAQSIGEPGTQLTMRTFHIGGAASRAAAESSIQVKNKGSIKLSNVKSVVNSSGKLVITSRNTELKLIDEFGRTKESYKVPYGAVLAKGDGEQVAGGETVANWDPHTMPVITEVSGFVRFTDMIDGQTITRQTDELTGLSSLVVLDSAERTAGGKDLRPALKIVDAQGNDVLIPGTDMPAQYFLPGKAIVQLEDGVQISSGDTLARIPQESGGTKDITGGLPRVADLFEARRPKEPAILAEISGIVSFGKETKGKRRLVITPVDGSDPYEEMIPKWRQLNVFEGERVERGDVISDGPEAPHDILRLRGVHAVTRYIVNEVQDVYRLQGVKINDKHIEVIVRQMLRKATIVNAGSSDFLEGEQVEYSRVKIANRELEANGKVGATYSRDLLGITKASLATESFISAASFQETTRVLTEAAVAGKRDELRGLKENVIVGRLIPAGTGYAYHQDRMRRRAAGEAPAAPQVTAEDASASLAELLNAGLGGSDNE
# Chain of E. coli core RNAP with σ^70 (P0A800 whole entry, further chain): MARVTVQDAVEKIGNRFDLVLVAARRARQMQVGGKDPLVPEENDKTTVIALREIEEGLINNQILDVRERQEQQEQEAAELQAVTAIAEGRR
# Chain of E. coli core RNAP with σ^70 (P0A8V2 whole entry, further chain): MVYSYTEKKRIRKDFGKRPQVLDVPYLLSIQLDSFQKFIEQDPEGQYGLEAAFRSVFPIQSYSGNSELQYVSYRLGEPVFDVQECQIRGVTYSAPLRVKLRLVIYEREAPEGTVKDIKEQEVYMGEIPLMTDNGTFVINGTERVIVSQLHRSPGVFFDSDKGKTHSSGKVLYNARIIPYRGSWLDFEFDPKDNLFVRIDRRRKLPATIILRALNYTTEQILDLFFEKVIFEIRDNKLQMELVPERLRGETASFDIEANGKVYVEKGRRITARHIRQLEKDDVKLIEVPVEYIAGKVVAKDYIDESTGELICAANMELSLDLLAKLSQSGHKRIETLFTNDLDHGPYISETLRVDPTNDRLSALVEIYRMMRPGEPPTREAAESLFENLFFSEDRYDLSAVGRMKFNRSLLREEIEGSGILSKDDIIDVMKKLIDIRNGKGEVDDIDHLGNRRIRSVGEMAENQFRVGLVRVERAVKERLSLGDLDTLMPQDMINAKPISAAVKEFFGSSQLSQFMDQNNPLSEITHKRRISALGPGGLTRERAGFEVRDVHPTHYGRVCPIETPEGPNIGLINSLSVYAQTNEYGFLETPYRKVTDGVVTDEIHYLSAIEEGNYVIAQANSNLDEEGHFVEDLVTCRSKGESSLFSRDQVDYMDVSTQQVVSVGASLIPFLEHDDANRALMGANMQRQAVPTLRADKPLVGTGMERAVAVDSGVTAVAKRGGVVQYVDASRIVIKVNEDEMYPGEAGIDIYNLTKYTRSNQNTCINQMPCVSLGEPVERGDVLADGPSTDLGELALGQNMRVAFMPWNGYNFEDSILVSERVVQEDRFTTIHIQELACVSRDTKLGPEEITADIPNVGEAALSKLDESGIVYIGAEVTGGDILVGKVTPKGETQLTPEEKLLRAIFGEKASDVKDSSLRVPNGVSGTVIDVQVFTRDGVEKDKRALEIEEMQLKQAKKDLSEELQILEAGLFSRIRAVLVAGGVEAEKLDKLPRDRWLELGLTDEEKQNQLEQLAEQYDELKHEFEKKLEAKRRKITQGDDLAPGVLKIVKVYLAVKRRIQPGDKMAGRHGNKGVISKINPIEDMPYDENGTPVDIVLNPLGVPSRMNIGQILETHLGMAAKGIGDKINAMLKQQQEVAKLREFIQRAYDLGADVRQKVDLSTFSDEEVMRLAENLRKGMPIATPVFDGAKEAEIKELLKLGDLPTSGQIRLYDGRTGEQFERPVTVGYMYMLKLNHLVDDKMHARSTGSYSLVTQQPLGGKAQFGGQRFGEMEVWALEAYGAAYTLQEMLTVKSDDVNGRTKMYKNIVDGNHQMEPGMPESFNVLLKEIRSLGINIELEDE
smiles,measurement,setting,value
"Nc1ccccc1Sc1ccc(C(=O)c2ccccc2C(=O)O)cc1[N+](=O)[O-] [Compound 1, 2-(4-((2-Aminophenyl)thio)-3-nitrobenzoyl)benzoic acid]",RNAP holoenzyme formation and RNA synthesis in vitro,[1],inhibited
"O=C(O)c1ccccc1C(=O)c1ccc(Sc2ccc(Cl)c(Cl)c2)c([N+](=O)[O-])c1 [Compound 13, 2-(4-((3,4-dichlorophenyl)thio)-3-nitrobenzoyl)benzoic acid]",hemolytic value (% of lysis),[2],< 10%
same,inhibition of transcription (RNA synthesis) in vitro,[3],inhibited transcription
"O=C(Nc1ccccc1C(=O)O)c1ccc(Sc2ccc(Cl)c(Cl)c2)c([N+](=O)[O-])c1 [Compound 41, 2-(4-((3,4-Dichlorophenyl)thio)-3-nitrobenzamido)benzoic Acid]",MIC,[4],lost activity completely
"O=C(O)c1ccccc1NCc1ccc(Sc2ccc(Cl)c(Cl)c2)c([N+](=O)[O-])c1 [Compound 43, 2-((4-((3,4-Dichlorophenyl)thio)-3-nitrobenzyl)amino)benzoic Acid]",hemolytic value (% of lysis),[2],< 10%
"O=C(O)c1ccc(Cl)c(NCc2ccc(Sc3ccc(Cl)c(Cl)c3)c([N+](=O)[O-])c2)c1 [Compound 45, 4-Chloro-3-((4-((3,4-dichlorophenyl)thio)-3-nitrobenzyl)amino)-benzoic Acid]",hemolytic value (% of lysis),[2],< 10%
"O=C(O)c1ccc(Cl)cc1NCc1ccc(Sc2ccc(Cl)c(Cl)c2)c([N+](=O)[O-])c1 [Compound 54, 4-Chloro-2-((4-((3,4-dichlorophenyl)thio)-3-nitrobenzyl)amino)-benzoic Acid]",time-kill profile,[5],largely bacteriostatic
same,total RNA levels,[6],reduction
same,total levels of DNA,[6],remained mostly unaffected
same,total protein levels,[6],Reduction
same,ATP production rate,[7],significant decrease
same,RNAP-GFP localization,[8],delocalization of the fluorescence from the nucleoid
same,time-kill profile,[9],largely bacteriostatic
same,pneumolysin levels in culture supernatant,[10],substantial decrease
same,solubility under the testing conditions,[11],insolubility under the testing conditions
same,time-kill profile,[12]; at 1 MIC,largely bacteriostatic
same,decrease in cell count,[12]; at higher concentrations (4 and 16 MICs),ca. 2 fold log10 decrease
same,inhibition of transcription (RNA synthesis) in vitro,[3],much more potent inhibition
same,MIC,[13],1 to 2 µg/mL
CO/N=C(\C(=O)N[C@@H]1C(=O)N2C(C(=O)O)=C(CSc3nc(=O)c(O)nn3C)CS[C@H]12)c1csc(N)n1 [ceftriaxone],pneumolysin levels in culture supernatant,[10],increased
"CO[C@H]1/C=C/O[C@@]2(C)Oc3c(C)c(O)c4c(O)c(c(/C=N/N5CCN(C)CC5)c(O)c4c3C2=O)NC(=O)/C(C)=C\C=C\[C@H](C)[C@H](O)[C@@H](C)[C@@H](O)[C@@H](C)[C@H](OC(C)=O)[C@@H]1C [rifampicin, reference compound]",total RNA levels,[6],reduced
same,total levels of DNA,[6],remained mostly unaffected
same,pneumolysin levels in culture supernatant,[10],suppressed
